Each block holds one compound with its values, some of them ahead of it.
Tests used:
[1] = biological target: T1, Serine/threonine-protein kinase TAO1 (Homo sapiens) (UniProt Q7L7X3); assay: Inhibition of human recombinant TAO1 at 500 nM related to control ULK1
T1 sequence (whole entry): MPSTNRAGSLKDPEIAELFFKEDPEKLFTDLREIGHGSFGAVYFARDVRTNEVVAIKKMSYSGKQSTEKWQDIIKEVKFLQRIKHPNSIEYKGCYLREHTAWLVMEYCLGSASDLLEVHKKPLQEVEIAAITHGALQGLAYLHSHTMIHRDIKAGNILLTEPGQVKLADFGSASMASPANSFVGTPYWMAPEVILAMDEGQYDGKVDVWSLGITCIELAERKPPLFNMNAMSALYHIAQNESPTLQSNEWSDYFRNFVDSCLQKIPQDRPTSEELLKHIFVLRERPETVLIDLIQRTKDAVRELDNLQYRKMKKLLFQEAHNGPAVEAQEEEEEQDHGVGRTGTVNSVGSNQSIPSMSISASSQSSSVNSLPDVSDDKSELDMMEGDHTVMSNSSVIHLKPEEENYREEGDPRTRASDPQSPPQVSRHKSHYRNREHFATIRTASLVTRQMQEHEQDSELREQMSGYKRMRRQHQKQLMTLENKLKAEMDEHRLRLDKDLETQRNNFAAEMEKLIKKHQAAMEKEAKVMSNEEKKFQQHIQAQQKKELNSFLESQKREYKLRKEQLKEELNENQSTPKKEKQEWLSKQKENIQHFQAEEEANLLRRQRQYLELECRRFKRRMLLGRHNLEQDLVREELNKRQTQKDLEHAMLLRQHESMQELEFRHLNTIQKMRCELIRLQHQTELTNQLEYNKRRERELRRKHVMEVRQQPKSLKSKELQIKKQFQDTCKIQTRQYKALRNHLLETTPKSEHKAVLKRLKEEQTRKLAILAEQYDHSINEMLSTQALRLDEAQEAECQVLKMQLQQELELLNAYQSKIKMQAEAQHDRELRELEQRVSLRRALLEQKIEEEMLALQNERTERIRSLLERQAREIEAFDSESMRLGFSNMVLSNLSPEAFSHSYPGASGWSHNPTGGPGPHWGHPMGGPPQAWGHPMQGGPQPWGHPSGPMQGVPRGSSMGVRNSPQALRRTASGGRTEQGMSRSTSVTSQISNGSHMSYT

[2] = biological target: MAP kinase-activated protein kinase 3 (Homo sapiens) (UniProt Q16644); assay: Inhibition of human recombinant MAPKAPK3 at 500 nM related to control ULK1
Sequence of MAP kinase-activated protein kinase 3 (Homo sapiens) (Q16644 whole entry, looked up): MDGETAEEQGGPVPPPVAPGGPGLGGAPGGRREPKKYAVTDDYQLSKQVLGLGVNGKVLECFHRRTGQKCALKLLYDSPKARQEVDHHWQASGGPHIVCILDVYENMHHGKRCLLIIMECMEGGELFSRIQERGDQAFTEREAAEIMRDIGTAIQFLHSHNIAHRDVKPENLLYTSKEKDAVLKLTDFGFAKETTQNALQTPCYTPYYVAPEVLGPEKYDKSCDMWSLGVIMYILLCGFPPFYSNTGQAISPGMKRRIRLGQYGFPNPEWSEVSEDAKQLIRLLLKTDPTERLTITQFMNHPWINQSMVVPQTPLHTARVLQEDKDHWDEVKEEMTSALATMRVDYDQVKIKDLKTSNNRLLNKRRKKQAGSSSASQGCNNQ

[3] = biological target: Tyrosine-protein kinase Lck (Homo sapiens) (UniProt P06239); assay: Inhibition of human recombinant LCK at 500 nM related to control ULK1
Sequence of Tyrosine-protein kinase Lck (Homo sapiens) (P06239 2-509 limits assumed): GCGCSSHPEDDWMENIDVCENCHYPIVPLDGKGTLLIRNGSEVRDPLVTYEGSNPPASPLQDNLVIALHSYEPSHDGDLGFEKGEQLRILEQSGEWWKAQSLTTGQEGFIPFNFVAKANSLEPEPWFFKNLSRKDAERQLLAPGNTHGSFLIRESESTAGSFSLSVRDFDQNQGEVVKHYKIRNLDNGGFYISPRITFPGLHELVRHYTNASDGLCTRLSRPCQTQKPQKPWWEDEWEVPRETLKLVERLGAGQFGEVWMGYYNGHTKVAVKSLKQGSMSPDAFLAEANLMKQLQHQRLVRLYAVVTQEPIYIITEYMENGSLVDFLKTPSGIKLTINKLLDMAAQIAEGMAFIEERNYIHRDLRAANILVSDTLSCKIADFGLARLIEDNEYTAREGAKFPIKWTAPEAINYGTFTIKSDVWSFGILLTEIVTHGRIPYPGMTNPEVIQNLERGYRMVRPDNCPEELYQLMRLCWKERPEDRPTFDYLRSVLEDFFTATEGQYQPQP

[4] = biological target: RAC-gamma serine/threonine-protein kinase (Homo sapiens) (UniProt Q9Y243); assay: Inhibition of human recombinant AKT3 at 500 nM in presence of ATP by radiometric assay relative to control
Sequence of RAC-gamma serine/threonine-protein kinase (Homo sapiens) (Q9Y243 whole entry): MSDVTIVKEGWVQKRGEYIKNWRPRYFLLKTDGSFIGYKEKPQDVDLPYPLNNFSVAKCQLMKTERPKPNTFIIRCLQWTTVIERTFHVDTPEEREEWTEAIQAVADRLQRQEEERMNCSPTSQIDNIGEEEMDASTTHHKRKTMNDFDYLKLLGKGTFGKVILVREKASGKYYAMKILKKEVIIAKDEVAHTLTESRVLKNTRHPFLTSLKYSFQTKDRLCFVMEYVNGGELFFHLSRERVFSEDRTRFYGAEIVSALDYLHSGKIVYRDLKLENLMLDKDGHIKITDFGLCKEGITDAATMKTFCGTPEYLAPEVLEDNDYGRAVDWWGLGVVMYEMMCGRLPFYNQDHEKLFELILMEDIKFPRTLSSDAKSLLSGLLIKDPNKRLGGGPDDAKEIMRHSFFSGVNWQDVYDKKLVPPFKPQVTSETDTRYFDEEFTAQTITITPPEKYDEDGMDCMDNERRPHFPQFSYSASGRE
Procedure, shortened: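 Panel of 327 recombinant human kinases in radiometric activity assays, each screened in duplicate at a single inhibitor concentration; percent activity remaining relative to vehicle control, percent inhibition taken as 100 minus activity remaining.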

[5] = biological target: Casein kinase II subunit alpha' (Homo sapiens) (UniProt P19784); assay: Inhibition of human recombinant CK2a2 at 40 nM related to control ULK1
Sequence of Casein kinase II subunit alpha' (Homo sapiens) (P19784 whole entry, looked up): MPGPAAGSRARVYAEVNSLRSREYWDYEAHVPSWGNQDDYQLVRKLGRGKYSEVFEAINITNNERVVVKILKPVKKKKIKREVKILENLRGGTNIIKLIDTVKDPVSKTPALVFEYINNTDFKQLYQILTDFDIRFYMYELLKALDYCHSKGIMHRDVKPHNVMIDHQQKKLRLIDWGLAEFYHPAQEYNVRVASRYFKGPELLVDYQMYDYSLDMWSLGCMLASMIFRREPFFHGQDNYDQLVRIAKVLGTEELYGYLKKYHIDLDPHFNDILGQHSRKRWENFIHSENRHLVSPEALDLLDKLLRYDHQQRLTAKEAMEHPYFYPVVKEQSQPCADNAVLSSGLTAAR

[6] = biological target: Serine/threonine-protein kinase PRP4 homolog (Homo sapiens) (UniProt Q13523); assay: Inhibition of human recombinant PRP4 at 40 nM in presence of ATP by radiometric assay relative to control
Sequence of Serine/threonine-protein kinase PRP4 homolog (Homo sapiens) (Q13523 whole entry): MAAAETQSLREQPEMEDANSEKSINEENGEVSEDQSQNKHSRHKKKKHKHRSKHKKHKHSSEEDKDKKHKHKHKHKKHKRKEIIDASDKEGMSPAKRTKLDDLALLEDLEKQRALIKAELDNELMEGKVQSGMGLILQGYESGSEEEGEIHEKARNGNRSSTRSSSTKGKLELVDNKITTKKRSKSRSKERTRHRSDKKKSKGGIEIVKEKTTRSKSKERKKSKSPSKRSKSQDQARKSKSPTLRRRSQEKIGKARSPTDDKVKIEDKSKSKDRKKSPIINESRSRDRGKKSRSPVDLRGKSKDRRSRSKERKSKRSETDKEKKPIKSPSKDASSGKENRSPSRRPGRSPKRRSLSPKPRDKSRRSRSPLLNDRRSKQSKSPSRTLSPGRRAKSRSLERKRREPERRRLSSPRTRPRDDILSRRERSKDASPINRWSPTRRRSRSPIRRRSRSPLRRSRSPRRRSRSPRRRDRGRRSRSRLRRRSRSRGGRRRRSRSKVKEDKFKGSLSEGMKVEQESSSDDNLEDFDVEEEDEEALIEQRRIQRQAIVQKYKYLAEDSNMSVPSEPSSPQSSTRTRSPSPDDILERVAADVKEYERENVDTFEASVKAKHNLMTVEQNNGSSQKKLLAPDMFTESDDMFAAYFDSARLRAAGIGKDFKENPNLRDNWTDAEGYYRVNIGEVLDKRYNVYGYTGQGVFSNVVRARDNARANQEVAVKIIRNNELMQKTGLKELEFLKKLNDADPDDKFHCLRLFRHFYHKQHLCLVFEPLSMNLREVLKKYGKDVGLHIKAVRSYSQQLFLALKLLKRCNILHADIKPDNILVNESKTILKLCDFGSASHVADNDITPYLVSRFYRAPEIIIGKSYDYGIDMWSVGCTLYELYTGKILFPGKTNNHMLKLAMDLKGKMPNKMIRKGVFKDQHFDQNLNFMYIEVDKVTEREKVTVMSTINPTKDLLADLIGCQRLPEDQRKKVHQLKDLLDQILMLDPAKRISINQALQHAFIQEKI

[7] = biological target: Cyclin-dependent kinase 1 (Homo sapiens) (UniProt P06493); assay: Inhibition of human recombinant CDC2 at 40 nM in presence of ATP by radiometric assay relative to control
Sequence of Cyclin-dependent kinase 1 (Homo sapiens) (P06493 whole entry, looked up): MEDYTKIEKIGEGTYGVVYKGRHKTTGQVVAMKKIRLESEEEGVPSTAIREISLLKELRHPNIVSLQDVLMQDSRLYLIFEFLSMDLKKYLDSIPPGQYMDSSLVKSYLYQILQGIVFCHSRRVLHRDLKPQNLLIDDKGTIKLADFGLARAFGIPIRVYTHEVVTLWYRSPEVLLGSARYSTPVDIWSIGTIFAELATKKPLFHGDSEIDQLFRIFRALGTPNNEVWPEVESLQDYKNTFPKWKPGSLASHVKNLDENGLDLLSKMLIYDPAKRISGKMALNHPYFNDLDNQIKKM

[8] = biological target: Serine/threonine-protein kinase N2 (Homo sapiens) (UniProt Q16513); assay: Inhibition of human recombinant PKN2 at 40 nM related to control ULK1
Sequence of Serine/threonine-protein kinase N2 (Homo sapiens) (Q16513 whole entry, looked up): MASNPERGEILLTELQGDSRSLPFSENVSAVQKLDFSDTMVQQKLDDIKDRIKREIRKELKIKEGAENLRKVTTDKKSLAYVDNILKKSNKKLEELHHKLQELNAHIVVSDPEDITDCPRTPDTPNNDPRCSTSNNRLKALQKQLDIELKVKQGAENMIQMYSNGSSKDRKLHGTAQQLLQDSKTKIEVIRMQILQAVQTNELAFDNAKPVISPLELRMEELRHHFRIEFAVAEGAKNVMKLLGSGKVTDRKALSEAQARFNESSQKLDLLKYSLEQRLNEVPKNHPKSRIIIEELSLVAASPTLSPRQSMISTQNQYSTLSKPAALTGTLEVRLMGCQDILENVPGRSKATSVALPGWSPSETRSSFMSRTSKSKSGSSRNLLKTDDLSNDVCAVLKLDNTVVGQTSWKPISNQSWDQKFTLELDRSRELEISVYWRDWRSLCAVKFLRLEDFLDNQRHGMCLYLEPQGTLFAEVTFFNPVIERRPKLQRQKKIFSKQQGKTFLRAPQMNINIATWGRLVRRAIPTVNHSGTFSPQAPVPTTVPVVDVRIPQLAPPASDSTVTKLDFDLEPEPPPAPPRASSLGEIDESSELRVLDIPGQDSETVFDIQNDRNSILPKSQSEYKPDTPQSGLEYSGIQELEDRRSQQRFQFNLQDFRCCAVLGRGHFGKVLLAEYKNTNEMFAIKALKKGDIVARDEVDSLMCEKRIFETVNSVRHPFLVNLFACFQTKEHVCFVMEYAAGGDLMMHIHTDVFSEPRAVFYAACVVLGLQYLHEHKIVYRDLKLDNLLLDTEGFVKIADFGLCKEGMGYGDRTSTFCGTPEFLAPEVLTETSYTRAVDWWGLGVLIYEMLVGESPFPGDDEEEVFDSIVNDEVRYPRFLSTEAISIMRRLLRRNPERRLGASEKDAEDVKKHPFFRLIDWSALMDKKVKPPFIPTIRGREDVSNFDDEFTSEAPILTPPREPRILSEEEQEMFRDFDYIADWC

[9] = biological target: T2, Tribbles homolog 2 (Homo sapiens) (UniProt Q92519); assay: Inhibition of human recombinant Trb2 at 40 nM in presence of ATP by radiometric assay relative to control
T2 sequence (whole entry): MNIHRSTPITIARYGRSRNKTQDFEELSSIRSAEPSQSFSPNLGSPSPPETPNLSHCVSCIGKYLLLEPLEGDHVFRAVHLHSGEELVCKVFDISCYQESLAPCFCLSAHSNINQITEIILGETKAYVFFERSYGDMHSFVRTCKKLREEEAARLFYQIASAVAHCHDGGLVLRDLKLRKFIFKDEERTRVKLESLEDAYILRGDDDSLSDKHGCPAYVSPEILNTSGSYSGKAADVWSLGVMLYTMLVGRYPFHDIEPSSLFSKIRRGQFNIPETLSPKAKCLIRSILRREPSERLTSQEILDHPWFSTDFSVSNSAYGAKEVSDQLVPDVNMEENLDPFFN

[10] = biological target: 5'-AMP-activated protein kinase catalytic subunit alpha-1 (Homo sapiens) (UniProt Q13131); assay: Inhibition of human recombinant AMPKa1 at 40 nM in presence of ATP by radiometric assay relative to control
Sequence of 5'-AMP-activated protein kinase catalytic subunit alpha-1 (Homo sapiens) (Q13131 whole entry, looked up): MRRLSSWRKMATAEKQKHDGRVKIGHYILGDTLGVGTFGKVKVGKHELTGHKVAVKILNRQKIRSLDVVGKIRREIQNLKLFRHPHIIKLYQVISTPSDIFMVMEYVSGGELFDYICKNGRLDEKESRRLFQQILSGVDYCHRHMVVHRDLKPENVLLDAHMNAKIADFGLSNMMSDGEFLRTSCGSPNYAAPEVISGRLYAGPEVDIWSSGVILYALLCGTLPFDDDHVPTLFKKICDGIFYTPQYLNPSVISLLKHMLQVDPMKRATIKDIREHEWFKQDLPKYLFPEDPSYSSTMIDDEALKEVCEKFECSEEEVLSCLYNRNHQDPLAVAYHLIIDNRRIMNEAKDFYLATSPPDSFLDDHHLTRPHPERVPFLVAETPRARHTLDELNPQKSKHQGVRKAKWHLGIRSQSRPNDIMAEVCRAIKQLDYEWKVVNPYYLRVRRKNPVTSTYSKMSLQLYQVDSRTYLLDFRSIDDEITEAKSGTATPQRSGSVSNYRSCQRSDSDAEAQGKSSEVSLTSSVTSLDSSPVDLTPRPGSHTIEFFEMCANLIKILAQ
Procedure, shortened: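 Panel of 327 recombinant human kinases, each assayed in vitro by radiometric activity assay in duplicate at a single inhibitor concentration per compound, chosen with reference to its ULK1 inhibition. Activity remaining was expressed as percent of vehicle control, and percent inhibition was calculated as 100 minus percent activity remaining.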

[11] = biological target: T3, Serine/threonine-protein kinase Chk1 (Homo sapiens) (UniProt O14757); assay: Inhibition of human recombinant CHK1 at 15 nM related to control ULK1
T3 sequence (whole entry): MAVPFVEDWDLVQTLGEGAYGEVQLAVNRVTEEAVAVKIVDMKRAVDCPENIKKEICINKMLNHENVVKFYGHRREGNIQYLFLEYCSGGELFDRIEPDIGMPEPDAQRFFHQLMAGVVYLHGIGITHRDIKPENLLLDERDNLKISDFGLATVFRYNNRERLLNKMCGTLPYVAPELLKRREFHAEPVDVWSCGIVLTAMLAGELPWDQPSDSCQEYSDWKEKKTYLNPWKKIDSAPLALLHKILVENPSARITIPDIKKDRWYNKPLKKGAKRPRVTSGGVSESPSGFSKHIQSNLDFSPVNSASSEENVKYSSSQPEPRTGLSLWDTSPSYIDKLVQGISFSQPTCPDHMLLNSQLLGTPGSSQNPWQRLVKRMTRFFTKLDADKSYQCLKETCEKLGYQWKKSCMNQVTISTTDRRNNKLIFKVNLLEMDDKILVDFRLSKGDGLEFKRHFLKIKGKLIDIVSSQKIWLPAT

[12] = biological target: DNA-PK/Ku70/Ku85 (Homo sapiens) (UniProt P78527+P12956+P13010); assay: Inhibition of human recombinant DNAPK at 15 nM in presence of ATP by radiometric assay relative to control; assay type: protein-complex assay

fold change (FC) [1]: 0.08
fold change (FC) [2]: 0
fold change (FC) [3]: 0.18
inhibition [4]: 5%
SMILES: CNC(=O)c1ccccc1Oc1nc(Nc2cc(OC)c(OC)c(OC)c2)ncc1Br

fold change (FC) [5]: 0.11
inhibition [6]: 6%
inhibition [7]: 45%
fold change (FC) [8]: 0
inhibition [9]: 34%
inhibition [10]: 8%
SMILES: O=C(N[C@@H](C1CC1)C(F)(F)F)c1cc(-c2cnn3cc(-c4ccc(F)cc4)cnc23)cs1

fold change (FC) [11]: 0
inhibition [12]: 0%
SMILES: CC(C)[C@H](NC(=O)c1cc(-c2cnn3cc(-c4ccc(OCCN5CCCCC5)cc4)cnc23)cs1)C(F)(F)F
